Screens from PubChem.
The full list was thinned out, with hits kept by preference.
INS promoter act = activators of insulin promoter-driven GFP, primary screen, imaging, TRM-6 cells, eGFP reporter, cell count. activation, % at 2 µM. actives 0.81% (n = 130,000). AID 1296, 2008. plate-scaled: unstimulated 0, stimulated control 100;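 active = activation at 2 µM above a set limit, confirmed on inspection of the cell images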;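 also: share of cells whose green reporter signal exceeds an intensity cutoff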
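material = TRM-6 human fetal islet cells, insulin promoter–eGFP reporter | input = 1,000 TRM-6 cells seeded per well | benchmarks = stimulated versus unstimulated wells as plate controls | measured by = automated fluorescence imaging of paraformaldehyde-fixed, Hoechst-counterstained cells, green channel | schedule = compound exposure 48 h, 37 °C | reagent = tamoxifen at 0.75 µM added at seeding for reporter induction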
Numbers stand for hits; n = inactive.

SMILES	INS promoter act
CCC(=O)N1C(=O)C2(Nc3ccccc3N2)c2ccccc21	n
Cc1c(NC(=O)CN2CCN(c3ccc(F)cc3)CC2)c(=O)n(-c2ccccc2)n1C	n
O=C(CC1SC(=NCc2ccccc2)NC1=O)Nc1ccccc1 (stereo not drawn)	n
O=C(CN1CCCc2ccccc21)NCCc1ccc(Cl)cc1	300
C=C(C)c1cccc(C(C)(C)NC(=O)Nc2ncccn2)c1	n
O=C(Nc1ccccc1)/C(=C\c1cccs1)NC(=O)c1ccccc1	n
O=C(NCC1OCCc2ccccc21)c1ccc(NC(=O)c2ccc(Cl)cc2)cc1 (stereo not drawn)	n
COC(=O)c1ccc(-n2nnnc2SC)cc1	n
Cc1ccc2nc(/C(C#N)=C\c3cc(C)n(-c4cccc([N+](=O)[O-])c4)c3C)[nH]c2c1	n
CCN(CC)C(=O)c1ccc(S(=O)(=O)NCc2cccnc2)cc1	n
Cc1ccc(N=Nc2c(N)nn3c(C)cc(C)nc23)cc1	n
N#C/C(=C/c1ccc(N2CCCCC2)o1)C(=O)Nc1ccc(Cl)cc1	270
Cc1ccc(-c2nnn(CC(=O)N(CC3CCCO3)C(C(=O)NC3CCCC3)c3ccc(F)cc3)n2)o1 (stereo not drawn)	500
COC(=O)COc1ccc(S(=O)(=O)Nc2ccc3c(c2)OCO3)cc1Cl	n
O=C(O)c1ccc(CS(=O)c2cccc(C(F)(F)F)c2)o1 (stereo not drawn)	n
O=c1c([N+](=O)[O-])cccn1Cc1cccc(Cl)c1	n
Cc1c(C(=O)c2ccc([N+](=O)[O-])cc2)c(=O)n(C)c(=O)n1C	n
Cc1ccc(CNC(=O)CSc2nc3ccsc3c(=O)n2Cc2ccc(C(=O)O)cc2)cc1	n
CCOC(=O)c1nn(-c2ccccc2)c2nnc(Cc3ccccc3)c(=O)n12	n
Cc1ccc(OCCN2C(=O)NC3(CCc4ccccc4C3)C2=O)cc1 (stereo not drawn)	n
CCCCOC(=O)c1nc[nH]c1C(=O)OCCCC	n
CCc1nc(SCC(=O)Nc2nnc(CC)s2)c2c(C)c(C)sc2n1	254
CC(C)NCC(O)COc1ccc2c(c1)CCC2 (stereo not drawn)	n
Oc1ccc(C2C(c3ccccc3)=NN=C(c3ccc(Cl)cc3)N2O)c(O)c1 (stereo not drawn)	n
CCOc1ccc(N2C(=O)/C(=C\c3ccccc3OC)S(=O)(=O)C2c2cccc([N+](=O)[O-])c2)cc1 (stereo not drawn)	n
SMILES	INS promoter act
O=C(N/C(=C/c1cccs1)C(=O)N1CCCCCC1)c1ccccc1	n
COc1ccc(C(=O)c2ccc(CC#N)s2)cc1	n
CCC(=O)c1ccc(OCC(=O)NCCc2ccccn2)cc1	n
O=C(COc1ccc(S(=O)(=O)N2CCCC2)cc1Cl)NCc1ccc2c(c1)OCO2	n
CCc1nc(N)c(C#N)c(-c2ccc(OC)c(OC)c2)c1C	83
N#Cc1c2c(c(-c3ccccc3Cl)[nH]c1=S)CCCC2	n
Cc1ccc(-n2[nH]c(C)c(C=Nc3ccc(Br)cn3)c2=O)cc1	n
O=C(CN1CCCCC1)Nc1ccc(S(=O)(=O)N2CCOCC2)cc1	n
O=C1Nc2ccccc2/C1=C\c1cccn1-c1ccc(OC(F)(F)F)cc1	n
CCCC(=O)Nc1ccc(Cc2ccc(NC(=O)CCC)c(C(=O)O)c2)cc1C(=O)O	n
COc1ccccc1N1CCN(c2cc(N3CCCC3)nc(C)n2)CC1	n
CC(C)(CCl)C(=O)Nc1ccc(C(F)(F)F)cc1	n
Cc1cc(C)cc(CC(Cc2nc3ccccc3[nH]2)c2nc3ccccc3[nH]2)c1 (stereo not drawn)	n
COc1ccccc1CNC(=O)C(CCSC)NS(=O)(=O)c1ccc2c(c1)oc(=O)n2C (stereo not drawn)	164
CCCC(=O)NC(c1ccco1)c1c(O)ccc2ccccc12 (stereo not drawn)	133
Cc1[nH]c(=O)[nH]c(=O)c1S(=O)(=O)N1CCC(C(=O)N2CCN(Cc3ccccc3)CC2)CC1	n
Clc1cccc(/C=N/Nc2nnc(Cl)c3ccccc23)c1	n
c1ccc2nc3c(nc2c1)[nH]c1ccccc13	300
COc1ccc(OC)c(NC(=O)CSc2ncnc3c2cnn3-c2ccccc2Cl)c1	n
COC(=O)c1ccc2c(=O)n(CC3CCCO3)c(SCC(=O)NCCc3ccc(S(N)(=O)=O)cc3)nc2c1 (stereo not drawn)	n
O=S(=O)(NC1CCCCC1NS(=O)(=O)c1ccc(F)cc1)c1ccc(F)cc1 (stereo not drawn)	513
COCCN(C(=O)C1CC1)c1nnc(-c2cccc(C)c2)s1	182
CCSc1nnc(-c2cc(Br)ccc2N=Cc2c(C)[nH]n(-c3ccccc3)c2=O)c(=O)[nH]1	356
Cc1ccc(C(=O)COC(=O)CCc2nc3ccccc3[nH]c2=O)cc1C	n
O=[N+]([O-])c1ccc(OCc2cnc(Cl)s2)cc1	240
Cc1cc(OCC(=O)N(C(C)C)C(C)C)cc(C)c1Br	n
